Twelve compounds from ChEMBL document CHEMBL1240528, “Discovery of novel 5-benzylidenerhodanine and 5-benzylidenethiazolidine-2,4-dione inhibitors of MurD ligase” (J Med Chem, 2010) can be followed below.

A short description of assay [1]: Inhibition of Escherichia coli MurD ligase assessed as residual activity by colorimetry. An outline of the steps: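 Malachite green orthophosphate detection with purified E. coli MurD. Substrates 80 μM UDP-MurNAc-L-Ala, 100 μM D-Glu, 400 μM ATP; 5% DMSO final. Incubated 37 C for 15 min, A650 read. IC50 from seven concentrations run in triplicate.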
The test system of assay [2] is Escherichia coli. The assay is described as follows: Inhibition of Escherichia coli MurD ligase assessed as residual activity at 250 uM by colorimetry; values are per cent of control.
The subject of the next assay is Enterococcus faecalis. The assay is described as follows: Antimicrobial activity against Enterococcus faecalis ATCC 29212 by macrodilution method.
The subject of another assay is Staphylococcus aureus. The assay is described as follows: Antimicrobial activity against Staphylococcus aureus ATCC 29213 by microdilution method. The class given is functional. The note with it: in the assay text read “macrodilution” for “microdilution”. An outline of the steps: (§1)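 Broth macrodilution in cation-adjusted Mueller–Hinton broth. Stock 2 mg/mL in DMSO, serially diluted to final 0.016–128 μg/mL. Inoculum from four colonies of a fresh overnight culture, adjusted to 0.5 McFarland and diluted to approximately 10^5 CFU/mL, then mixed 1:1 with drug. Incubated 35 C for 18–24 h. MIC is the lowest concentration giving complete inhibition of visible growth. QC with S. aureus ATCC 29213 and gentamicin.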
Background: Dilution methods test growth across graded concentrations, often in twofold steps.

The nature of assay [3]: Inhibition of Escherichia coli MurD ligase assessed as conversion of D-[14C]Glu to UDP-MurNac-L-Ala by radioactivity assay. An outline of the steps: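 Incubated 37 C for 30 min, stopped with acetic acid. Substrate and product separated by TLC and quantified by radioactivity scanning. IC50 from residual activities at seven concentrations.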
In assay [4] the test system is Escherichia coli. Briefly: Antimicrobial activity against Escherichia coli ATCC 25922 by microdilution method. The note with it: in the assay text read “macrodilution” for “microdilution”. Type of assay: functional. An outline of the steps:
as §1

The next assay has as its system Pseudomonas aeruginosa. The assay is described as follows: Antimicrobial activity against Pseudomonas aeruginosa ATCC 27853 by microdilution method. Type of assay: functional. As to conditions: in the assay text read “macrodilution” for “microdilution”. An outline of the steps:
as §1

Consider `O=C(O)CC[C@H](NC(=O)c1ccc(CNc2cccc(/C=C3\SC(=S)NC3=O)c2)cc1)C(=O)O`, for which the IC50 (commonly the concentration at which inhibition is half-maximal) in assay [1] was found to be 206 µM.

`O=C(O)CC[C@@H](NC(=O)c1cccc(CNc2cccc(/C=C3\SC(=S)NC3=O)c2)c1)C(=O)O`: the residual activity (as a rule, the activity still measured, relative to the control) in the assay on Escherichia coli [2] is 39%.

Take `O=C(O)CC[C@H](NC(=O)c1ccc(CNc2cccc(/C=C3\SC(=O)NC3=O)c2)cc1)C(=O)O`: the residual activity in the assay on Escherichia coli [2] stood at 87%.

`O=C(O)CC[C@@H](NC(=O)c1cccc(CNc2ccc(/C=C3\SC(=S)NC3=O)cc2)c1)C(=O)O`: the MIC in the assay with Enterococcus faecalis, in the assay with Staphylococcus aureus, in the assay on Escherichia coli [4] and against Pseudomonas aeruginosa was above 128 µg/mL each time. Besides, the IC50 in assay [3] came to 49 µM; in assay [1], 45 µM.

On to `O=C(O)CC[C@@H](NC(=O)c1ccc(CNc2ccc(/C=C3\SC(=S)NC3=O)cc2)cc1)C(=O)O`, for which, in the assay with Escherichia coli [2], the residual activity amounted to 74%.

For the compound `O=C(O)CC[C@@H](NC(=O)c1ccc(CNc2cccc(/C=C3\SC(=O)NC3=O)c2)cc1)C(=O)O`, the residual activity in the assay on Escherichia coli [2] amounted to 85%.

Take `O=C(O)CC[C@@H](NC(=O)c1cccc(CNc2cccc(/C=C3\SC(=O)NC3=O)c2)c1)C(=O)O`: the residual activity with Escherichia coli [2] was 87%.

On to `O=C(O)CC[C@@H](NC(=O)c1ccc(CNc2cccc(/C=C3\SC(=S)NC3=O)c2)cc1)C(=O)O`, for which the MIC in the assay on Enterococcus faecalis, against Staphylococcus aureus, in the assay on Escherichia coli [4] and in the assay on Pseudomonas aeruginosa was above 128 µg/mL in each case. Besides, the IC50 in assay [1] is 174 µM.

Turning to `O=C(O)CC[C@@H](NC(=O)c1cccc(CNc2ccc(/C=C3\SC(=O)NC3=O)cc2)c1)C(=O)O`, the IC50 in assay [3] worked out at 35 µM.

With `O=C(O)CC[C@H](NC(=O)c1ccc(CNc2ccc(/C=C3\SC(=O)NC3=O)cc2)cc1)C(=O)O`, the residual activity in the assay with Escherichia coli [2] was determined as 88%.

Take `O=C(O)CC[C@@H](NC(=O)c1ccc(CNc2ccc(/C=C3\SC(=O)NC3=O)cc2)cc1)C(=O)O`: the residual activity in the assay on Escherichia coli [2] was 70%.

As for `O=C(O)CC[C@H](NC(=O)c1ccc(CNc2ccc(/C=C3\SC(=S)NC3=O)cc2)cc1)C(=O)O`, the residual activity in the assay on Escherichia coli [2] was 68%.
